According to ChEMBL document CHEMBL3124806, “Imidazopyridine-fused [1,3]-diazepinones: synthesis and antiproliferative activity” (Eur J Med Chem, 2014):

Key:
Format in all cases: functional
KM12 = test: Cytotoxicity against human KM12 cells assessed as cell growth at 10 uM after 48 hrs by SRB assay relative to untreated control; conditions: KM12, 48 h, read-out: Activity
Procedure, shortened: (§1)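 NCI-60 panel screen at a single concentration of 10 μM with 48 h incubation. Cell density measured by sulforhodamine B protein-binding dye and read spectrophotometrically. Growth expressed as percent of untreated control cells.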

OVCAR-3 = test: Cytotoxicity against human OVCAR3 cells assessed as cell growth at 10 uM after 48 hrs by SRB assay relative to untreated control; conditions: OVCAR-3, 48 h, read-out: Activity
Procedure, shortened: (§2)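 NCI-60 one-dose screen: each agent added at 10 µM, cultures incubated 48 h. Endpoint by sulforhodamine B protein-binding dye read spectrophotometrically; growth expressed as percent of untreated control cells.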

HOP-92 = test: Cytotoxicity against human HOP92 cells assessed as cell growth at 10 uM after 48 hrs by SRB assay relative to untreated control; conditions: HOP-92, 48 h, read-out: Activity; procedure, shortened: as §1
BT-549 = test: Cytotoxicity against human BT549 cells assessed as cell growth at 10 uM after 48 hrs by SRB assay relative to untreated control; conditions: BT-549, 48 h, read-out: Activity; procedure, shortened: as §1
[1] = Cytotoxicity against human OVCAR4 cells assessed as cell growth at 10 uM after 48 hrs by SRB assay relative to untreated control; conditions: OVCAR-4, 48 h, read-out: Activity; procedure, shortened: as §2
SNB-75 = test: Cytotoxicity against human SNB75 cells assessed as cell growth at 10 uM after 48 hrs by SRB assay relative to untreated control; conditions: SNB-75, 48 h, read-out: Activity
Procedure, shortened: (§3)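 NCI-60 single-dose screen. Compounds were added to the cultures at 10 μM and incubated for 48 h. The end point was sulforhodamine B protein staining read spectrophotometrically. Growth is reported as percent of untreated control cells.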

NCI-H23 = test: Cytotoxicity against human NCI-H23 cells assessed as cell growth at 10 uM after 48 hrs by SRB assay relative to untreated control; conditions: NCI-H23, 48 h, read-out: Activity; procedure, shortened: as §2
DU-145 = test: Cytotoxicity against human DU145 cells assessed as cell growth at 10 uM after 48 hrs by SRB assay relative to untreated control; conditions: DU-145, 48 h, read-out: Activity; procedure, shortened: as §1
SR = test: Cytotoxicity against human SR cells assessed as cell growth at 10 uM after 48 hrs by SRB assay relative to untreated control; conditions: read-out: Activity; procedure, shortened: as §3
Malme-3M = test: Cytotoxicity against human MALME-3M cells assessed as cell growth at 10 uM after 48 hrs by SRB assay relative to untreated control; conditions: read-out: Activity; procedure, shortened: as §1
[2] = Cytotoxicity against human Hs578T cells assessed as cell growth at 10 uM after 48 hrs by SRB assay relative to untreated control; conditions: Hs-578T, read-out: Activity; procedure, shortened: as §1
COLO 205 = test: Cytotoxicity against human COLO205 cells assessed as cell growth at 10 uM after 48 hrs by SRB assay relative to untreated control; conditions: COLO 205, 48 h, read-out: Activity; procedure, shortened: as §1
HCT-116 = test: Cytotoxicity against human HCT116 cells assessed as cell growth at 10 uM after 48 hrs by SRB assay relative to untreated control; conditions: HCT-116, 48 h, read-out: Activity; procedure, shortened: as §1
U-251 = test: Cytotoxicity against human U251 cells assessed as cell growth at 10 uM after 48 hrs by SRB assay relative to untreated control; conditions: U-251, 48 h, read-out: Activity; procedure, shortened: as §3
SF-268 = test: Cytotoxicity against human SF268 cells assessed as cell growth at 10 uM after 48 hrs by SRB assay relative to untreated control; conditions: SF-268, 48 h, read-out: Activity; procedure, shortened: as §2
NCI-H322M = test: Cytotoxicity against human NCI-H322M cells assessed as cell growth at 10 uM after 48 hrs by SRB assay relative to untreated control; conditions: read-out: Activity; procedure, shortened: as §2
LOX IMVI = test: Cytotoxicity against human LOXIMVI cells assessed as cell growth at 10 uM after 48 hrs by SRB assay relative to untreated control; conditions: read-out: Activity; procedure, shortened: as §1
K562 = test: Cytotoxicity against human K562 cells assessed as cell growth at 10 uM after 48 hrs by SRB assay relative to untreated control; conditions: K562, 48 h, read-out: Activity; procedure, shortened: as §1
[3] = Cytotoxicity against human UACC257 cells assessed as cell growth at 10 uM after 48 hrs by SRB assay relative to untreated control; conditions: UACC-257, 48 h, read-out: Activity; procedure, shortened: as §3
SW-620 = test: Cytotoxicity against human SW620 cells assessed as cell growth at 10 uM after 48 hrs by SRB assay relative to untreated control; conditions: SW-620, 48 h, read-out: Activity; procedure, shortened: as §3
RXF 393 = test: Cytotoxicity against human RXF393 cells assessed as cell growth at 10 uM after 48 hrs by SRB assay relative to untreated control; conditions: RXF 393, 48 h, read-out: Activity; procedure, shortened: as §2
786-0 = test: Cytotoxicity against human […] cells assessed as cell growth at 10 uM after 48 hrs by SRB assay relative to untreated control; conditions: 786-0, 48 h, read-out: Activity; procedure, shortened: as §1
[4] = Cytotoxicity against human NCI-ADR-RES cells assessed as cell growth at 10 uM after 48 hrs by SRB assay relative to untreated control; conditions: read-out: Activity; procedure, shortened: as §2
UACC-62 = test: Cytotoxicity against human UACC62 cells assessed as cell growth at 10 uM after 48 hrs by SRB assay relative to untreated control; conditions: UACC-62, 48 h, read-out: Activity; procedure, shortened: as §3
SF-295 = test: Cytotoxicity against human SF295 cells assessed as cell growth at 10 uM after 48 hrs by SRB assay relative to untreated control; conditions: SF-295, 48 h, read-out: Activity; procedure, shortened: as §2
MOLT-4 = test: Cytotoxicity against human MOLT4 cells assessed as cell growth at 10 uM after 48 hrs by SRB assay relative to untreated control; conditions: MOLT-4, 48 h, read-out: Activity; procedure, shortened: as §2
PC-3 = test: Cytotoxicity against human PC3 cells assessed as cell growth at 10 uM after 48 hrs by SRB assay relative to untreated control; conditions: PC-3, 48 h, read-out: Activity; procedure, shortened: as §2
HCT-15 = test: Cytotoxicity against human HCT15 cells assessed as cell growth at 10 uM after 48 hrs by SRB assay relative to untreated control; conditions: HCT-15, 48 h, read-out: Activity; procedure, shortened: as §1
T47D = test: Cytotoxicity against human T47D cells assessed as cell growth at 10 uM after 48 hrs by SRB assay relative to untreated control; conditions: read-out: Activity; procedure, shortened: as §3
SK-OV-3 = test: Cytotoxicity against human SKOV3 cells assessed as cell growth at 10 uM after 48 hrs by SRB assay relative to untreated control; conditions: SK-OV-3, 48 h, read-out: Activity; procedure, shortened: as §3
HOP-62 = test: Cytotoxicity against human HOP62 cells assessed as cell growth at 10 uM after 48 hrs by SRB assay relative to untreated control; conditions: HOP-62, 48 h, read-out: Activity; procedure, shortened: as §1
A498 = test: Cytotoxicity against human A498 cells assessed as cell growth at 10 uM after 48 hrs by SRB assay relative to untreated control; conditions: A498, 48 h, read-out: Activity; procedure, shortened: as §1

| SMILES | growth at 10 µM (KM12) [%] | growth at 10 µM (OVCAR-3) [%] | growth at 10 µM (HOP-92) [%] | growth at 10 µM (BT-549) [%] | growth at 10 µM [1] [%] | growth at 10 µM (SNB-75) [%] | growth at 10 µM (NCI-H23) [%] | growth at 10 µM (DU-145) [%] | growth at 10 µM (SR) [%] | growth at 10 µM (Malme-3M) [%] | growth at 10 µM [2] [%] | growth at 10 µM (COLO 205) [%] | growth at 10 µM (HCT-116) [%] | growth at 10 µM (U-251) [%] | growth at 10 µM (SF-268) [%] | growth at 10 µM (NCI-H322M) [%] | growth at 10 µM (LOX IMVI) [%] | growth at 10 µM (K562) [%] | growth at 10 µM [3] [%] | growth at 10 µM (SW-620) [%] | also measured |
| --- | --- | --- | --- | --- | --- | --- | --- | --- | --- | --- | --- | --- | --- | --- | --- | --- | --- | --- | --- | --- | --- |
| Cc1ccc(C2=Nc3nc4ccccn4c3C(=O)[C@H](Cc3ccccc3)N2)cc1 | 92.9 | 99.3 | 88.3 | 88.3 | 102 | 80.2 | 82.5 | 117 | 89.7 | 99.9 | 96.2 | 113 | 94.3 | 99.3 | 97.4 | 104 | 85.8 | 87.9 | 91.1 | 102 | growth at 10 µM (RXF 393): 95.7%; growth at 10 µM (786-0): 106%; growth at 10 µM [4]: 87.1%; growth at 10 µM (UACC-62): 93.2%; growth at 10 µM (SF-295): 84%; growth at 10 µM (MOLT-4): 92.8%; growth at 10 µM (PC-3): 80.7%; growth at 10 µM (HCT-15): 78%; growth at 10 µM (T47D): 96.5%; growth at 10 µM (SK-OV-3): 109%; growth at 10 µM (HOP-62): 75.9%; growth at 10 µM (A498): 101% |
| O=C1c2c(nc3ccccn23)N=C(c2ccccc2)N2CCC[C@@H]12 | 101 | 105 | 82.7 | 99.1 | 95.2 | 88.3 | 97.8 | 97 | 118 | 102 | 96.7 | 99.3 | 97.8 | 96.2 | 97.8 | 106 | 90.1 | 124 | 94.5 | 102 | growth at 10 µM (RXF 393): 98.5%; growth at 10 µM (786-0): 97.9%; growth at 10 µM [4]: 97.7%; growth at 10 µM (UACC-62): 107%; growth at 10 µM (SF-295): 103%; growth at 10 µM (MOLT-4): 111%; growth at 10 µM (PC-3): 92.6%; growth at 10 µM (HCT-15): 93.8%; growth at 10 µM (T47D): 93.6%; growth at 10 µM (SK-OV-3): 103%; growth at 10 µM (HOP-62): 99.9%; growth at 10 µM (A498): 89.3% |
| C[C@@H]1NC(c2ccc(Br)cc2)=Nc2nc3ccccn3c2C1=O | 29.6 | 17.3 | 59.5 | 49.3 | 77.5 | 50.2 | 53.7 | 87.7 | 30 | 51.8 | 71.3 | 26.3 | 29.2 | 54 | 83.4 | 74 | 52.4 | 24.3 | 70 | 38 | growth at 10 µM (RXF 393): 68.2%; growth at 10 µM (786-0): 83.1%; growth at 10 µM [4]: 39.4%; growth at 10 µM (UACC-62): 49.2%; growth at 10 µM (SF-295): 40.9%; growth at 10 µM (MOLT-4): 57.5%; growth at 10 µM (PC-3): 63.2%; growth at 10 µM (HCT-15): 30.8%; growth at 10 µM (T47D): 67.2%; growth at 10 µM (SK-OV-3): 72%; growth at 10 µM (HOP-62): 55.8%; growth at 10 µM (A498): 69.9% |
